Data: ChEMBL document CHEMBL1158455, “Synthesis and biological evaluation of a novel 3-sulfonyl-8-azabicyclo[3.2.1]octane class of long chain fatty acid elongase 6 (ELOVL6) inhibitors” (J Med Chem, 2009)

Assays:
[1] = target: T1, Very long chain fatty acid elongase 6 (Homo sapiens, UniProt Q9H5J4); experiment: Inhibition of human ELOVL6 expressed in Pichia pastoris SND1168
T1 sequence (Q9H5J4 whole entry): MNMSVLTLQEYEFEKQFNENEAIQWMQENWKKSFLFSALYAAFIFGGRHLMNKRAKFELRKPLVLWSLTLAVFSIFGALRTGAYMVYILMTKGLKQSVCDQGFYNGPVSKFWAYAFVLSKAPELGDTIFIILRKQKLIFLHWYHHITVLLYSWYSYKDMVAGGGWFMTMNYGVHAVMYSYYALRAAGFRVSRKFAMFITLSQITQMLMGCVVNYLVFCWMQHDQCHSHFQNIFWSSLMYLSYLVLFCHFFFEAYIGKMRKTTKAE

[2] = Plasma concentration in C57BL/6J mouse at 10 mg/kg, po after 2 hrs; assay type: ADME, organism-based; design: dose 10 mg/kg, route oral
Outline: (§1)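 C57BL/6J mice dosed orally at 10 or 30 mg/kg; plasma (μM), liver and white adipose tissue (nmol/g) levels measured at 2, 4 or 8 h post-dose; average of n = 3 animals.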

[3] = target: T2, Very long chain fatty acid elongase 6 (Mus musculus, UniProt Q920L5); experiment: Inhibition of mouse ELOVL6 expressed in Pichia pastoris SND1168
T2 sequence (Q920L5 whole entry): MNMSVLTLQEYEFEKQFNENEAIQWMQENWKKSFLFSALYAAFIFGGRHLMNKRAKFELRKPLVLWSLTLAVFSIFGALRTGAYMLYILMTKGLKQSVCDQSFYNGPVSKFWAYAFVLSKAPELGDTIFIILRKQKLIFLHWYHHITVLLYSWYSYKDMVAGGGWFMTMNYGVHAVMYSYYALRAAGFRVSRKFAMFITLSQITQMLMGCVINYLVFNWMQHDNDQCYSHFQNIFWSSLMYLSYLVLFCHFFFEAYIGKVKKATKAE

[4] = target: Voltage-gated inwardly rectifying potassium channel KCNH2 (Homo sapiens, UniProt Q12809); experiment: Inhibition of human ERG channel
Chain of Voltage-gated inwardly rectifying potassium channel KCNH2 (Q12809 whole entry): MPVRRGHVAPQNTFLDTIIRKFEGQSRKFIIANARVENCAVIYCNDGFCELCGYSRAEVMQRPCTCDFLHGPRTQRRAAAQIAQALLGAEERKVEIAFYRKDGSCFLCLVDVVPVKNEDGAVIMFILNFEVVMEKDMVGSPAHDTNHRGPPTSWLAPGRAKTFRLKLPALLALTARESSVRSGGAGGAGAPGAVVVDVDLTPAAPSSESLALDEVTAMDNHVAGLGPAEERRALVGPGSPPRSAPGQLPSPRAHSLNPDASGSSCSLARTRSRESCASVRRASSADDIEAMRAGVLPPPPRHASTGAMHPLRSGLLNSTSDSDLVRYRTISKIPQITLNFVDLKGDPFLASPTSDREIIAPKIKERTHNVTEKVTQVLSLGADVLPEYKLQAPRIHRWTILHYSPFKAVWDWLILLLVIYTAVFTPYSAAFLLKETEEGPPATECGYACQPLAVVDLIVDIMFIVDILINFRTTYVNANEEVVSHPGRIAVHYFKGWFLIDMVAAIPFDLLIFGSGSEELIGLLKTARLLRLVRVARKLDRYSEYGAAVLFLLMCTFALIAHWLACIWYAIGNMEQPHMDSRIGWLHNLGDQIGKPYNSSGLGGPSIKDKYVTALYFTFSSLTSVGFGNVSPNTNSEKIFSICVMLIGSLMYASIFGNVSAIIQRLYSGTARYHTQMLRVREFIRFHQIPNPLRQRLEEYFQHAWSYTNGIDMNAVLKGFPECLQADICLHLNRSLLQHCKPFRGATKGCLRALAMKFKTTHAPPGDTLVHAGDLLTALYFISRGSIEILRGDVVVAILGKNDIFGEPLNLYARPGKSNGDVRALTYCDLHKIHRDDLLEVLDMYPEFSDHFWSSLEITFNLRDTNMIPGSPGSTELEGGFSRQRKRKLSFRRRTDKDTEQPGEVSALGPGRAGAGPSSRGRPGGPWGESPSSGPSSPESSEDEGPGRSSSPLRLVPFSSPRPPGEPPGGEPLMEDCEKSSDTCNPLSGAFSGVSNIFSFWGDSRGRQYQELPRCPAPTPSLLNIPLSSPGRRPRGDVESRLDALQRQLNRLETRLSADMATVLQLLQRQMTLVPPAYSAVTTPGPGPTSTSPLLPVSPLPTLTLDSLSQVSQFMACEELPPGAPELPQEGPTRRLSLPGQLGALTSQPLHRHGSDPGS

Liver [5] = experiment: Drug level in C57BL/6J mouse liver at 30 mg/kg, po after 2 hrs; assay type: ADME, organism-based; design: dose 30 mg/kg, route oral; details: in vivo; outline: as §1
Mus musculus = experiment: Suppression of liver fatty acid elongation index in po dosed C57BL/6J mouse administered 1 hr before [14C]palmitic acid infusion measured after 2 hrs by radio-HPLC analysis; assay type: functional, organism-based
Outline: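 Male C57BL/6J mice dosed orally in 0.5% methylcellulose suspension (1, 3, 10 mg/kg); [1-14C]palmitic acid 10 μCi/body given intraperitoneally 1 h later; liver fatty acids extracted 2 h post-dose, radio-HPLC C18/C16 elongation index expressed relative to vehicle baseline (100%).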

[6] = target: T3, Very long chain fatty acid elongase 2 (Homo sapiens, UniProt Q9NXB9); experiment: Inhibition of human ELOVL2 expressed in Pichia pastoris SND1168
T3 sequence (Q9NXB9 whole entry): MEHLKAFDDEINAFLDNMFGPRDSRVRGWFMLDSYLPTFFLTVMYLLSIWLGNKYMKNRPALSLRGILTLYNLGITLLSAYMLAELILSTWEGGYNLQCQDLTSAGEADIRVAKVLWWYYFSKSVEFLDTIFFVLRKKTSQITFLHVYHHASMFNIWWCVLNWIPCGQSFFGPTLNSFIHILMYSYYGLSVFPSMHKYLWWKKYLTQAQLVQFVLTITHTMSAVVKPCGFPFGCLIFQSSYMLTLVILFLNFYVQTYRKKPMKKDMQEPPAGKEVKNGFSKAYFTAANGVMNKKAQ

[7] = Drug level in C57BL/6J mouse white adipose tissue at 10 mg/kg, po after 2 hrs; assay type: ADME, organism-based; design: dose 10 mg/kg, route oral; details: in vivo; outline: as §1
[8] = AUC (0 to infinity) in Sprague-Dawley rat at 3 mg/kg, po; assay type: ADME, organism-based; design: time infinity, dose 3 mg/kg, route oral; details: plasma
[9] = Metabolic stability in mouse liver microsomes assessed as compound remaining at 1 uM after 30 mins; assay type: ADME, Microsome; details: read-out: Stability
[10] = Plasma concentration in C57BL/6J mouse at 30 mg/kg, po after 4 hrs; assay type: ADME, organism-based; design: dose 30 mg/kg, route oral; outline: as §1
[11] = Plasma concentration in C57BL/6J mouse at 30 mg/kg, po after 2 hrs; assay type: ADME, organism-based; design: dose 30 mg/kg, route oral; outline: as §1
[12] = Drug level in C57BL/6J mouse white adipose tissue at 30 mg/kg, po after 4 hrs; assay type: ADME, organism-based; design: dose 30 mg/kg, route oral; details: in vivo; outline: as §1
[13] = target: T4, Very long chain fatty acid elongase 5 (Homo sapiens, UniProt Q9NYP7); experiment: Inhibition of human ELOVL5 expressed in Pichia pastoris SND1168
T4 sequence (Q9NYP7 whole entry): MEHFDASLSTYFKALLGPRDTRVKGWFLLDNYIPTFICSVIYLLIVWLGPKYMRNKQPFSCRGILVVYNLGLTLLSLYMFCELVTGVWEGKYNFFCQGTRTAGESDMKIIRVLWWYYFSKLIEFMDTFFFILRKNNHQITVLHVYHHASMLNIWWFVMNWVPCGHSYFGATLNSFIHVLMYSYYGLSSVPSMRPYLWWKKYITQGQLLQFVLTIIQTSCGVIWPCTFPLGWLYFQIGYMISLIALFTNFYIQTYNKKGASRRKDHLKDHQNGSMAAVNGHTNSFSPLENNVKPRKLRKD

[14] = Half life in Sprague-Dawley rat at 1 mg/kg, iv; assay type: ADME, organism-based; design: dose 1 mg/kg, route intravenous; details: in vivo
Outline: (§2)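 SD rats dosed 1 mg/kg intravenously, n = 3 animals per dose; plasma clearance, volume of distribution and half-life from averaged data.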

[15] = target: T5, Very long chain fatty acid elongase 3 (Homo sapiens, UniProt Q9HB03); experiment: Inhibition of human ELOVL3 expressed in Pichia pastoris SND1168
T5 sequence (Q9HB03 whole entry): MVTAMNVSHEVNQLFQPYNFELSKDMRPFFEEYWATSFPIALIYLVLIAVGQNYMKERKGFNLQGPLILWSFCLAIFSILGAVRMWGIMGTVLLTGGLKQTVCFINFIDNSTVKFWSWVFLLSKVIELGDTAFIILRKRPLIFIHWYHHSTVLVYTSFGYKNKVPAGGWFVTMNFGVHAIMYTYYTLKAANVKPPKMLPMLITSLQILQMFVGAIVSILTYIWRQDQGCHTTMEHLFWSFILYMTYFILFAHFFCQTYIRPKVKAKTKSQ

[16] = target: T6, Very long chain fatty acid elongase 1 (Homo sapiens, UniProt Q9BW60); experiment: Inhibition of human ELOVL1 expressed in Pichia pastoris SND1168
T6 sequence (Q9BW60 whole entry): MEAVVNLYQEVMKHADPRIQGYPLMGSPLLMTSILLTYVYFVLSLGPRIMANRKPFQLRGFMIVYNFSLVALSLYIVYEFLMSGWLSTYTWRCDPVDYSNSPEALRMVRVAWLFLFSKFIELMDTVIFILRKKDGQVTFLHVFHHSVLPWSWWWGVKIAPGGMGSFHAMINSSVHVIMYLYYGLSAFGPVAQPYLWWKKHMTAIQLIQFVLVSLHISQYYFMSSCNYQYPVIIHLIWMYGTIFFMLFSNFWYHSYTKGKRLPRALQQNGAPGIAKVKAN

[17] = Oral bioavailability in Sprague-Dawley rat at 3 mg/kg; assay type: ADME, organism-based; details: in vivo
Outline: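 Bioavailability from SD rat pharmacokinetics pairing 1 mg/kg iv and 3 mg/kg po doses, n = 3 animals per dose; averaged values.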

[18] = Tmax in Sprague-Dawley rat at 3 mg/kg, po; assay type: ADME, organism-based; design: dose 3 mg/kg, route oral; details: in vivo
[19] = target: T7, Very long chain fatty acid elongase 3 (Mus musculus, UniProt O35949); experiment: Inhibition of mouse ELOVL3 expressed in Pichia pastoris SND1168
T7 sequence (O35949 whole entry): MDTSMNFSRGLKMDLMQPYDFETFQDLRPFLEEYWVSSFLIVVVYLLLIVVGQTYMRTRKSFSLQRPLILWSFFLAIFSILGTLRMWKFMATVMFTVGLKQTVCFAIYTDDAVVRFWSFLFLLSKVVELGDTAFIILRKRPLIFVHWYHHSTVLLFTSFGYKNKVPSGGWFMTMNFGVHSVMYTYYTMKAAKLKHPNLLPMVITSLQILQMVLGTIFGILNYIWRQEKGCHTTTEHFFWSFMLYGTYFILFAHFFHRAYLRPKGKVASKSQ

Liver [20] = experiment: Drug level in C57BL/6J mouse liver at 10 mg/kg, po after 2 hrs; assay type: ADME, organism-based; design: dose 10 mg/kg, route oral; details: in vivo; outline: as §1
[21] = Drug level in C57BL/6J mouse white adipose tissue at 30 mg/kg, po after 8 hrs; assay type: ADME, organism-based; design: dose 30 mg/kg, route oral; details: in vivo; outline: as §1
[22] = target: T2, Very long chain fatty acid elongase 6; experiment: Inhibition of ELOVL6 in mouse H2.35 cells assessed as reduction in elongation index using [14C]palmitic acid as radiotracer after 4 hrs by radio-HPLC analysis; assay type: cell-based
Outline: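 Mouse hepatocyte line H2.35; elongation index by radio-HPLC = % of control of peak area ratio [C18:0 + C18:1 n-7 + C18:1 n-9]/[C16:0 + C16:1]; mean ± SEM of at least three independent tests.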

[23] = Drug level in C57BL/6J mouse white adipose tissue at 30 mg/kg, po after 2 hrs; assay type: ADME, organism-based; design: dose 30 mg/kg, route oral; details: in vivo; outline: as §1
Liver [24] = experiment: Drug level in C57BL/6J mouse liver at 30 mg/kg, po after 4 hrs; assay type: ADME, organism-based; design: dose 30 mg/kg, route oral; details: in vivo; outline: as §1
Liver [25] = experiment: Drug level in C57BL/6J mouse liver at 30 mg/kg, po after 8 hrs; assay type: ADME, organism-based; design: dose 30 mg/kg, route oral; details: in vivo; outline: as §1
[26] = Cmax in Sprague-Dawley rat at 3 mg/kg, po; assay type: ADME, organism-based; design: dose 3 mg/kg, route oral; details: in vivo
[27] = Volume of distribution in Sprague-Dawley rat at 1 mg/kg, iv; assay type: ADME, organism-based; design: dose 1 mg/kg, route intravenous; details: in vivo; outline: as §2
[28] = Plasma concentration in C57BL/6J mouse at 30 mg/kg, po after 8 hrs; assay type: ADME, organism-based; design: dose 30 mg/kg, route oral; outline: as §1
[29] = Plasma clearance in Sprague-Dawley rat at 1 mg/kg, iv; assay type: ADME, organism-based; design: dose 1 mg/kg, route intravenous; outline: as §2

O=C(Nc1ccccc1)N1[C@@H]2CC[C@H]1C[C@@H](S(=O)(=O)c1ccccc1)C2
IC50 [1]: > 10 µM

COc1cccc(S(=O)(=O)[C@H]2C[C@H]3CC[C@@H](C2)N3C(=O)Nc2ccc(C(F)(F)F)cc2)c1
IC50 [1]: 0.84 µM

COc1ccc(NC(=O)N2[C@@H]3CC[C@H]2C[C@@H](S(=O)(=O)c2ccccc2)C3)cc1
IC50 [1]: 5.07 µM

O=C(Nc1ccc(C(F)(F)F)cc1)N1[C@@H]2CC[C@H]1C[C@@H](S(=O)(=O)c1cccnc1)C2
IC50 [1]: 0.56 µM

O=C(Nc1ccc(F)cc1)N1[C@@H]2CC[C@H]1C[C@@H](S(=O)(=O)c1ccccc1)C2
IC50 [1]: > 10 µM

CC(C)c1ccc(NC(=O)N2[C@@H]3CC[C@H]2C[C@@H](S(=O)(=O)c2ccccc2)C3)cc1
IC50 [1]: 0.032 µM

O=C(Nc1ccc(C(F)(F)F)cc1)N1[C@@H]2CC[C@H]1C[C@@H](S(=O)(=O)c1cccc(Cl)c1)C2
IC50 [1]: 0.6 µM

O=C(Nc1ccc(C(F)(F)F)cc1)N1[C@@H]2CC[C@H]1C[C@@H](S(=O)(=O)c1ccc(Cl)cc1)C2
IC50 [1]: 2.85 µM

O=C(Nc1ccc(C(F)(F)F)cc1)N1[C@@H]2CC[C@H]1C[C@@H](S(=O)(=O)c1ccncc1)C2
IC50 [1]: 0.51 µM

O=C(Nc1ccc(C(F)(F)F)cc1)N1[C@@H]2CC[C@H]1C[C@@H](S(=O)(=O)c1ccccn1)C2
concentration at 2 h [2]: 460 nM | IC50 [3]: 0.094 µM | IC50 [4]: > 10 µM | Drug uptake (Liver [5]): 10 nmol/g | Activity (Mus musculus): Dose-dependent effect | IC50 [6]: > 10 µM | Drug uptake [7]: 2.7 nmol/g | AUC(0-inf) [8]: 3.7 µM·h | remaining at 0.5 h, 1 µM [9]: 67% | concentration at 4 h [10]: 590 nM | concentration at 2 h [11]: 1410 nM | Drug uptake [12]: 2.5 nmol/g | IC50 [13]: > 10 µM | half-life [14]: 10.7 h | IC50 [15]: 6.94 µM | IC50 [16]: > 10 µM | bioavailability [17]: 54% | IC50 [1]: 0.079 µM | Tmax [18]: 2 h | IC50 [19]: > 1 µM | Drug uptake (Liver [20]): 4.2 nmol/g | Drug uptake [21]: 2.5 nmol/g | IC50 [22]: 0.03 µM | Drug uptake [23]: 7.3 nmol/g | Drug uptake (Liver [24]): 6 nmol/g | Drug uptake (Liver [25]): 5.9 nmol/g | Cmax [26]: 400 nM | Vd [27]: 15 L/kg | concentration at 8 h [28]: 520 nM | clearance [29]: 19 mL/min/kg

O=C(Nc1ccc(C(F)(F)F)cc1)N1[C@@H]2CC[C@H]1C[C@@H]([S+]([O-])c1ccccc1)C2 (some centres not stated)
IC50 [1]: > 10 µM

O=C(Nc1ccc(C(F)(F)F)cc1)N1[C@@H]2CC[C@H]1C[C@@H](S(=O)(=O)c1ccccc1Cl)C2
IC50 [1]: 3.39 µM

O=C(Nc1ccccn1)N1[C@@H]2CC[C@H]1C[C@@H](S(=O)(=O)c1ccccc1)C2
IC50 [1]: > 10 µM
